From ChEMBL document CHEMBL1772990, “Biomimetic syntheses and antiproliferative activities of racemic, natural (-), and unnnatural (+) glyceollin I” (2011) come the findings set out here.

One test deals with LNCaP. The test can be described thus: Antiproliferative activity against human LNCAP cells expressing androgen receptor incubated with 0.6 nM of estradiol and 0.7 nM of testosterone after 48 hrs by sulforhodamine B assay. It is filed as functional. In outline: (§1)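 Sulforhodamine B growth assay with 48 h agent exposure at 37 °C in 5% CO2. Seeding densities were preset to give exponential growth with final OD below 2.0. Percent growth was taken from OD versus matched vehicle-only (0.25% DMSO) controls. GI50 came from a Hill equation fit, with values averaging eight sets of duplicate wells across a concentration range.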
(In general: Sulforhodamine B stains cellular protein and so reports cell mass.)

Test [1] in a line: Antiproliferative activity against estrogen receptor-deficient human NCI-ADR-RES cells incubated with 100 nM of estradiol and 0.07 nM of testosterone after 48 hrs by sulforhodamine B assay in presence of fetal bovine serum and NuSerum. The class given is functional. In outline: (§2)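 High-E2 condition: cells were seeded as for the intermediate-E2 tests. Agents were added in 5% FBS/5% NuSerum medium with E2 added to give 100 nM final during exposure. After 48 h at 37 °C in 5% CO2, sulforhodamine B staining gave percent of matched 0.25% DMSO vehicle-control growth. GI50 came from a Hill equation fit, averaging eight sets of duplicate wells.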

Test [2] relates to MCF7. The test can be described thus: Antiproliferative activity against human MCF7 cells expressing estrogen receptor incubated with 0.06 nM of estradiol and 0.07 nM of testosterone after 48 hrs by sulforhodamine B assay in presence of fetal bovine serum and NuSerum. It is filed as functional. As to conditions: MCF7, 48 h. In outline: as §1
For a further test, the system named is PC-3. Kind of test: Antiproliferative activity against androgen receptor-deficient human PC3 cells incubated with 0.6 nM of estradiol and 0.7 nM of testosterone after 48 hrs by sulforhodamine B assay. The class given is functional. As to conditions: PC-3, 48 h. The procedure, abridged:
as §1

The nature of test [3]: Antiproliferative activity against estrogen receptor-deficient human NCI-ADR-RES cells incubated with 0.06 nM of estradiol and 0.07 nM of testosterone after 48 hrs by sulforhodamine B assay in presence of fetal bovine serum and NuSerum. It is filed as functional. The procedure, abridged: as §1
Test [4] concerns MCF-12A. Kind of test: Antiproliferative activity against estrogen receptor-deficient human MCF12A cells incubated with 0.003 nM of estradiol and 0.01 nM of testosterone after 48 hrs by sulforhodamine B assay in presence of 5% fetal bovine serum. The class given is functional. In outline: (§3)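 Low-E2 condition: MCF7 and NCI-ADR-RES cells were precultured at least 4 days in RPMI with 5% FBS and no NuSerum, then seeded in it at 3500 and 6000 cpw. MCF12A cells were seeded at 1600 cpw in their maintenance medium (DMEM/F-12 with insulin, hydrocortisone, EGF, cholera toxin, 5% FBS). Agents were added in 5% FBS RPMI. After 48 h, growth was read by sulforhodamine B OD versus 0.25% DMSO controls, with GI50 from a Hill fit.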

The subject of test [5] is MCF-12A. Kind of test: Antiproliferative activity against estrogen receptor-deficient human MCF12A cells incubated with 100 nM of estradiol and […] of testosterone after 48 hrs by sulforhodamine B assay in presence of fetal bovine serum and NuSerum.
The subject of test [6] is MCF7. The test can be described thus: Antiproliferative activity against human MCF7 cells expressing estrogen receptor incubated with 0.003 nM of estradiol and 0.01 nM of testosterone after 48 hrs by sulforhodamine B assay in presence of 5% fetal bovine serum. As to conditions: MCF7, 48 h. It is filed as functional. In outline: as §3
For test [7], the system named is MCF7. Kind of test: Antiproliferative activity against human MCF7 cells expressing estrogen receptor incubated with 100 nM of estradiol and 0.07 nM of testosterone after 48 hrs by sulforhodamine B assay in presence of fetal bovine serum and NuSerum. The class given is functional. As to conditions: MCF7, 48 h. In outline:
as §2

The nature of test [8]: Antiproliferative activity against estrogen receptor-deficient human NCI-ADR-RES cells incubated with 0.003 nM of estradiol and 0.01 nM of testosterone after 48 hrs by sulforhodamine B assay in presence of 5% fetal bovine serum. It is filed as functional. In outline:
as §3

In test [9] the test system is MCF-12A. Kind of test: Antiproliferative activity against estrogen receptor-deficient human MCF12A cells incubated with 0.06 nM of estradiol and 0.07 nM of testosterone after 48 hrs by sulforhodamine B assay in presence of fetal bovine serum and NuSerum. It is filed as functional. In outline: as §1
A further test deals with DU-145. Kind of test: Antiproliferative activity against androgen receptor-deficient human DU145 cells incubated with 0.6 nM of estradiol and 0.7 nM of testosterone after 48 hrs by sulforhodamine B assay. As to conditions: DU-145, 48 h. It is filed as functional. The procedure, abridged: as §1

Where only a bound is given, the exact number is not on record here.

As for `CC1(C)C=Cc2c(ccc3c2OC[C@]2(O)c4ccc(O)cc4O[C@H]32)O1`, the GI50 in the test on LNCaP is 27.5 µM; in [1], 30.2 µM; in the test with MCF7 [2], 24 µM; with PC-3, 47.9 µM; in [3], 44.7 µM; in the test on MCF-12A [4] it was 38 µM. The GI50 in the test with MCF-12A [5] is 46.8 µM; in the test with MCF7 [6], 22.9 µM; in the test with MCF7 [7], 21.4 µM; in test [8], 42.7 µM; with MCF-12A [9] it was 38.9 µM; in the test on DU-145 it was 57.5 µM.

As to `CCC(=C(c1ccc(O)cc1)c1ccc(OCCN(C)C)cc1)c1ccccc1`, the GI50 in the test with LNCaP is 8.32 µM; in test [1], 7.76 µM; with MCF7 [2], 1.91 µM; in the test on PC-3, 7.59 µM; in test [3], 6.17 µM; in the test with MCF-12A [4], 3.31 µM. Also, the GI50 was 3.24 µM in the test with MCF-12A [5]; 1.41 µM in the test with MCF7 [6]; 3.47 µM in the test on MCF7 [7]; 4.47 µM in [8]; 3.89 µM with MCF-12A [9]; 10.7 µM with DU-145.

For `CC1(C)C=Cc2c(ccc3c2OCC2(O)c4ccc(O)cc4OC32)O1` (racemic), the GI50 is 12.9 µM in the test on LNCaP; 45.7 µM in [1]; 20 µM in the test on MCF7 [2]; 32.4 µM with PC-3; 37.2 µM in test [3]; 47.9 µM in the test on MCF-12A [4]. In addition, the concentration for 50% growth inhibition (GI50) in the test with MCF-12A [5] is 51.3 µM; with MCF7 [6], 17.4 µM; with MCF7 [7] it was 18.2 µM; in test [8] it was 41.7 µM; with MCF-12A [9] it was 45.7 µM; in the test with DU-145 it was 29.5 µM.

Turning to `C[C@]12CC[C@@H]3c4ccc(O)cc4C[C@@H](CCCCCCCCC[S+]([O-])CCCC(F)(F)C(F)(F)F)[C@H]3[C@@H]1CC[C@@H]2O` (some centres undefined) [FULVESTRANT], the GI50 in the test on LNCaP was 398 µM; in test [1] it was above 100 µM; with MCF7 [2] it was 158 µM; in the test on PC-3, above 100 µM; in test [3], above 100 µM; in the test on MCF-12A [4] it was above 100 µM. For the same compound, the GI50 in the test on MCF-12A [5] was above 100 µM; in the test with MCF7 [6] it was below 0.01 µM; in the test with MCF7 [7], 794 µM; in [8], above 100 µM; with MCF-12A [9] it was above 100 µM; with DU-145 it was above 100 µM.

With `O=c1c(-c2ccc(O)cc2)coc2cc(O)cc(O)c12` [GENISTEIN], the GI50 with LNCaP is 38.9 µM; in test [1] it was 26.9 µM; in the test on MCF7 [2], 45.7 µM; in the test with PC-3, 42.7 µM; in test [3] it was 17 µM; in the test on MCF-12A [4] it was 32.4 µM. The GI50 in the test on MCF-12A [5] was 30.2 µM; with MCF7 [6], 61.7 µM; with MCF7 [7], 52.5 µM; in test [8], 32.4 µM; with MCF-12A [9], 21.9 µM; with DU-145, 50.1 µM.

For the compound `CC1(C)C=Cc2c(ccc3c2OC[C@@]2(O)c4ccc(O)cc4O[C@@H]32)O1` [GLYCEOLLIN I], the GI50 in the test with LNCaP was 11.5 µM; in [1], 29.5 µM; with MCF7 [2], 13.8 µM; in the test with PC-3 it was 30.9 µM; in test [3], 30.2 µM; with MCF-12A [4] it was 33.1 µM. The GI50 in the test with MCF-12A [5] is 38 µM; with MCF7 [6], 13.2 µM; in the test on MCF7 [7] it was 15.1 µM; in test [8], 24.5 µM; in the test with MCF-12A [9], 27.5 µM; with DU-145 it was 36.3 µM.

Take `CC/C(=C(\c1ccccc1)c1ccc(OCCN(C)C)cc1)c1ccccc1` [TAMOXIFEN]: the GI50 with LNCaP is 10 µM; in [1], 11.5 µM; with MCF7 [2], 2.95 µM; in the test with PC-3 it was 11 µM; in test [3] it was 9.55 µM; in the test on MCF-12A [4], 5.75 µM. Besides, the GI50 in the test on MCF-12A [5] is 5.75 µM; with MCF7 [6], 2.29 µM; with MCF7 [7], 5.62 µM; in test [8], 5.75 µM; in the test on MCF-12A [9], 6.92 µM; in the test on DU-145, 13.8 µM.

Broadly, the GI50 is the concentration at which growth is held to half of that of the control.
